Experimental data as given in PubChem BioAssay AID588751 (Vanderbilt Specialized Chemistry Center, 2011).
pEC50: −log10 of the molar value.

Target: Muscarinic acetylcholine receptor M4 (Rattus norvegicus) (UniProt P08485)
Experiment: ACh potentiation at rat M4, late-stage follow-up, counter-screen for M4 PAM project, CHO Gqi5 cells, calcium (AID 588751)
Settings: calcium fluorescence, ACh EC20
In short: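 System – CHO cells stably co-expressing rat M4 receptor and chimeric Gqi5 · Schedule – 144 s compound, 86 s between ACh additions, 37 °C · Signal – kinetic calcium fluorescence with Fluo-4 dye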

Chain of Muscarinic acetylcholine receptor M4 (Rattus norvegicus) (P08485 whole entry, looked up): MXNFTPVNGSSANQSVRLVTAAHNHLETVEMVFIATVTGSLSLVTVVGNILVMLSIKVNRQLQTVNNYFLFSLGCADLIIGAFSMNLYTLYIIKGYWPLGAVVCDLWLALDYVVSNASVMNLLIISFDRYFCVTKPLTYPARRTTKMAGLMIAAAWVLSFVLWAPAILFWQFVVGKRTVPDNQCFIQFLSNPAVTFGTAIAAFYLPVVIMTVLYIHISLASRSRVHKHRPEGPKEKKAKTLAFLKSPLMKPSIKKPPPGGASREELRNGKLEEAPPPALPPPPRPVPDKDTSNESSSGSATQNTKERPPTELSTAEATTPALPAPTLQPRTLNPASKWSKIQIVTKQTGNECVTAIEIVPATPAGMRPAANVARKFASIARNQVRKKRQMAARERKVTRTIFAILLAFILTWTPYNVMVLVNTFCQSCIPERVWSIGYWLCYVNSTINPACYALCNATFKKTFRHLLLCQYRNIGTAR

Structure (SMILES) | pEC50
Cc1nc2sc(C(=O)NCc3ccccc3)c(N)c2c(C)c1Cl | 6.90
Cc1nc2sc(C(=O)NCc3cccc(F)c3F)c(N)c2c(C)c1Cl | 6.94
Cc1nc2sc(C(=O)NCc3ccncc3)c(N)c2c(C)c1Cl | 6.76
Cc1nc2sc(C(=O)NC3CC3)c(N)c2c(C)c1Cl | 6.82
Cc1nc2sc(C(=O)NCc3cccnc3)c(N)c2c(C)c1Cl | 6.57
Cc1nc2sc(C(=O)NCc3nccs3)c(N)c2c(C)c1Cl | 6.73
Cc1nc2sc(C(=O)NCCc3ccncc3)c(N)c2c(C)c1Cl | 6.64
Cc1nc2sc(C(=O)NCc3ccncn3)c(N)c2c(C)c1Cl | 6.28
Cc1nc2sc(C(=O)NCc3ccc4c(c3)OCO4)c(N)c2c(C)c1Cl | 7.21
